This note sets out measurements from ChEMBL document CHEMBL3351258, “An amidation/cyclization approach to the synthesis of N-hydroxyquinolinones and their biological evaluation as potential anti-plasmodial, anti-bacterial, and iron(II)-chelating agents” (Bioorg Med Chem Lett, 2015).

Each structure is given as a SMILES string. pEC50, pIC50: −log10 of the molar value. In brackets after ≈: the same amount, converted by molar mass. Activity calls are given as the source filed them.

The subject of series [1] is Escherichia coli. The series is described as follows: Antibacterial activity against Escherichia coli ATCC 25922 incubated for 18 to 24 hrs followed by addition incubation for 18 to 24 hrs on MHA plates. The class given is functional. A digest of the protocol: (§1)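 Read-out is the minimum bactericidal concentration (MBC), determined separately against Escherichia coli and Staphylococcus aureus.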

In series [2] the test system is Staphylococcus aureus. The series is described as follows: Antibacterial activity against Staphylococcus aureus ATCC 25923 incubated for 18 to 24 hrs followed by addition incubation for 18 to 24 hrs on MHA plates. The class given is functional. In a few lines: as §1
Series [3] has as its system Plasmodium falciparum. Put plainly: Antiplasmodial activity against Plasmodium falciparum 3D7 incubated for 36 to 42 hrs by Giemsa staining method. The class given is functional, organism-based. To be noted: for pIC50: Plasmodium falciparum, 3D7, read-out: IC50. A digest of the protocol: (§2)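 In vitro maturation assay on the chloroquine-sensitive P. falciparum 3D7 strain.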

For series [4], the system named is Escherichia coli. The series is described as follows: Antibacterial activity against Escherichia coli ATCC 25922 up to 1024 ug/ml incubated for 18 to 24 hrs followed by addition incubation for 18 to 24 hrs on MHA plates. The class given is functional, organism-based. A digest of the protocol: as §1
The test system of series [5] is Staphylococcus aureus. The series is described as follows: Antibacterial activity against Staphylococcus aureus ATCC 25923 up to 1024 ug/ml incubated for 18 to 24 hrs followed by addition incubation for 18 to 24 hrs on MHA plates. The class given is functional, organism-based. In a few lines:
as §1

Series [6] can be described thus: Iron chelation activity assessed as drug level causing 50% iron chelation at 20 to 500 ug/ml using FeCl2 and ferrozine. The class given is physicochemical. The settings on record: for pEC50: read-out: Activity. A digest of the protocol:
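The value is the concentration giving 50% chelation ability (50% CA), reported in mM.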

The subject of series [7] is Plasmodium falciparum. Put plainly: Antiplasmodial activity against Plasmodium falciparum 3D7 up to 5092 ug/ml incubated for 36 to 42 hrs by Giemsa staining method. Format: functional, organism-based. The settings on record: in the assay text read “5092 ng/ml” for “5092 ug/ml”. A digest of the protocol:
as §2

Series [8] in a line: Iron chelation activity at 500 ug/ml using FeCl2 and ferrozine. The class given is physicochemical.

`O=c1c(-c2ccccc2)cc2ccccc2n1O`: the MBC result in the series on Escherichia coli [1] and with Staphylococcus aureus [2] was “inactive” in each case. For the same compound, in the series on Plasmodium falciparum [3], the pIC50 (in general, −log10 of the IC50, conventionally taken in molar units) is 4.85. The outcome with Escherichia coli [4] and in the series with Staphylococcus aureus [5] was inactive.

Turning to `COc1ccc2c(c1)cc(-c1ccccc1C)c(=O)n2O`, in the series on Escherichia coli [1], the MBC (usually the smallest concentration meeting the test's criterion for killing) was “inactive”. Further, the MBC against Staphylococcus aureus [2] turned out to be 3.6 mM (≈ 1010 µg/mL). Besides, the pIC50 in the series on Plasmodium falciparum [3] was 5.89. In series [6], the pEC50 was 3.55. Moreover, in the series with Escherichia coli [4], the outcome was inactive.

Regarding `COc1ccccc1-c1cc2ccccc2n(O)c1=O`, the MBC with Escherichia coli [1] worked out at 1900 µM (≈ 508 µg/mL); in the series on Staphylococcus aureus [2], 3.8 mM (≈ 1020 µg/mL). For the same compound, in the series on Plasmodium falciparum [3], the pIC50 was 5.12.

Turning to `COc1cc2cc(-c3ccccc3C)c(=O)n(O)c2cc1OC`, the MBC result in the series with Escherichia coli [1] and in the series on Staphylococcus aureus [2] was “inactive” in each case. Also, the pIC50 in the series with Plasmodium falciparum [3] was 5.26. The result in the series on Escherichia coli [4] and with Staphylococcus aureus [5] was inactive.

With `O=c1c(-c2cccc3ccccc23)cc2cc3c(cc2n1O)OCO3`, the MBC result in the series with Escherichia coli [1] and with Staphylococcus aureus [2] was “inactive” each time. In addition, the negative-log IC50 (pIC50) in the series on Plasmodium falciparum [3] was 5.38. Moreover, the result in the series with Escherichia coli [4] and in the series with Staphylococcus aureus [5] was inactive.

Consider `O=c1c(-c2cccc3ccccc23)cc2cc(O)ccc2n1O`, for which the MBC against Escherichia coli [1] came to 3400 µM (≈ 1030 µg/mL). Further, the MBC result in the series on Staphylococcus aureus [2] is “inactive”. Further, the pIC50 in the series on Plasmodium falciparum [3] is 5.60. Moreover, the outcome in the series with Staphylococcus aureus [5] was inactive.

In the case of `O=c1c(-c2cccc3ccccc23)cc2c(F)cccc2n1O`, the MBC result in the series with Escherichia coli [1] and with Staphylococcus aureus [2] was “inactive” in each case. Moreover, the pIC50 in the series on Plasmodium falciparum [3] was 5.85. Further, the pEC50 in series [6] is 3.62. The result in the series with Escherichia coli [4] and in the series on Staphylococcus aureus [5] was inactive.

Consider `Cc1ccccc1-c1cc2ccccc2n(O)c1=O`, for which the MBC entry in the series on Escherichia coli [1] was “inactive”. Further, the MBC against Staphylococcus aureus [2] was determined as 4.1 mM (≈ 1030 µg/mL). Besides, the pIC50 in the series on Plasmodium falciparum [3] was 5.52. In the series with Escherichia coli [4], the outcome was inactive.

As to `O=c1c(-c2ccccc2C(F)(F)F)cc2ccccc2n1O`, the MBC result in the series on Escherichia coli [1] was “inactive”. Further, in the series on Staphylococcus aureus [2], the MBC stood at 3.4 mM (≈ 1040 µg/mL). Besides, in the series with Plasmodium falciparum [3], the pIC50 was 5.23. For the same compound, in the series on Escherichia coli [4], the result was inactive.

Consider `O=c1c(-c2ccc3ccccc3c2)c(O)c2ccccc2n1O`, for which the MBC entry in the series on Escherichia coli [1] and with Staphylococcus aureus [2] was “inactive” in each case. In addition, the IC50 entry with Plasmodium falciparum [3] was “Not Active”. The result with Escherichia coli [4], with Staphylococcus aureus [5] and with Plasmodium falciparum [7] was inactive.

`Cc1ccccc1-c1cc2cc(O)ccc2n(O)c1=O`: the MBC in the series with Escherichia coli [1] came out at 1900 µM (≈ 508 µg/mL); against Staphylococcus aureus [2] it was 3.8 mM (≈ 1020 µg/mL). The pIC50 with Plasmodium falciparum [3] is 5.46.

For `O=c1c(-c2cccc3ccccc23)c(O)c2ccccc2n1O`, the MBC result in the series on Escherichia coli [1] was “inactive”. The same compound registered an MBC in the series with Staphylococcus aureus [2] of 1.7 mM (≈ 516 µg/mL). Further, the IC50 result with Plasmodium falciparum [3] was “Not Active”. The pEC50 in series [6] is 3.55. The result in the series on Escherichia coli [4] and in the series on Plasmodium falciparum [7] was inactive.

For the compound `O=c1c(-c2ccccc2)c(O)c2ccccc2n1O`, in the series with Escherichia coli [1], the MBC came to 4000 µM (≈ 1010 µg/mL). Moreover, the MBC entry in the series on Staphylococcus aureus [2] is “inactive”. In addition, the IC50 entry in the series with Plasmodium falciparum [3] is reported as “Not Active”. The result in the series with Staphylococcus aureus [5] and in the series on Plasmodium falciparum [7] was inactive.

As for `O=c1c(-c2ccccc2C(F)(F)F)c(O)c2ccccc2n1O`, the MBC entry with Escherichia coli [1] and in the series on Staphylococcus aureus [2] was “inactive” each time. Moreover, the IC50 entry with Plasmodium falciparum [3] is reported as “Not Active”. In addition, the outcome with Escherichia coli [4], in the series with Staphylococcus aureus [5] and with Plasmodium falciparum [7] was inactive.

As for `Cc1ccccc1-c1cc2c(F)cccc2n(O)c1=O`, the MBC result with Escherichia coli [1] and in the series on Staphylococcus aureus [2] was “inactive” throughout. The pIC50 with Plasmodium falciparum [3] is 5.30. In addition, the pEC50 in series [6] was 3.55. Moreover, the outcome in the series with Escherichia coli [4] and in the series on Staphylococcus aureus [5] was inactive.

As to `Cc1ccccc1-c1cc2c3c(ccc2n(O)c1=O)OCO3`, the MBC entry in the series on Escherichia coli [1] and in the series on Staphylococcus aureus [2] was “inactive” each time. Besides, the pIC50 in the series with Plasmodium falciparum [3] was 5.44. Further, the result in the series with Escherichia coli [4] and with Staphylococcus aureus [5] was inactive.

As to `O=c1c(-c2cccc3ccccc23)cc2c3c(ccc2n1O)OCO3`, in the series with Escherichia coli [1], the MBC entry is “inactive”. For the same compound, in the series with Staphylococcus aureus [2], the MBC amounted to 3.1 mM (≈ 1030 µg/mL). For the same compound, the pIC50 in the series on Plasmodium falciparum [3] is 5.72. In the series on Escherichia coli [4], the outcome was inactive.

In the case of `O=c1c(-c2ccc3ccccc3c2)cc2ccccc2n1O`, the MBC result with Escherichia coli [1] is “inactive”. The compound further had an MBC against Staphylococcus aureus [2] of 3.6 mM (≈ 1030 µg/mL). In addition, in the series on Plasmodium falciparum [3], the pIC50 is 5.54. Moreover, in the series with Escherichia coli [4], the outcome was inactive.

As to `Cc1ccccc1-c1c(O)c2ccccc2n(O)c1=O`, the MBC result with Escherichia coli [1] and with Staphylococcus aureus [2] was “inactive” in each case. Further, the IC50 result in the series with Plasmodium falciparum [3] is reported as “Not Active”. In addition, the outcome with Escherichia coli [4], with Staphylococcus aureus [5] and in the series on Plasmodium falciparum [7] was inactive.

Turning to `Cc1ccccc1-c1cc2cc3c(cc2n(O)c1=O)OCO3`, the MBC result in the series on Escherichia coli [1] and in the series on Staphylococcus aureus [2] was “inactive” in each case. Moreover, the pIC50 in the series with Plasmodium falciparum [3] is 5.34. Besides, the result with Escherichia coli [4] and with Staphylococcus aureus [5] was inactive.

With `COc1ccc2c(c1)cc(-c1cccc3ccccc13)c(=O)n2O`, the MBC result in the series with Escherichia coli [1] and in the series on Staphylococcus aureus [2] was “inactive” each time. Also, in the series on Plasmodium falciparum [3], the pIC50 is 5.89. The pEC50 in series [6] was 3.60. The result in the series on Escherichia coli [4] and in the series with Staphylococcus aureus [5] was inactive.

`O=c1c(-c2cccc3ccccc23)cc2cc(F)ccc2n1O`: the MBC entry in the series with Escherichia coli [1] and in the series on Staphylococcus aureus [2] was “inactive” in each case. Moreover, the pIC50 in the series on Plasmodium falciparum [3] is 5.96. Further, the pEC50 in series [6] was 3.62. The outcome in the series on Escherichia coli [4] and in the series with Staphylococcus aureus [5] was inactive.

Turning to `COc1cc2cc(-c3cccc4ccccc34)c(=O)n(O)c2cc1OC`, the MBC result in the series on Escherichia coli [1] and in the series with Staphylococcus aureus [2] was “inactive” each time. Moreover, the pIC50 in the series with Plasmodium falciparum [3] is 5.30. In addition, the result in the series with Escherichia coli [4] and in the series on Staphylococcus aureus [5] was inactive.

Regarding `COc1ccccc1-c1c(O)c2ccccc2n(O)c1=O`, the MBC entry in the series with Escherichia coli [1] and in the series on Staphylococcus aureus [2] was “inactive” each time. For the same compound, in the series on Plasmodium falciparum [3], the IC50 entry was “Not Active”. Moreover, the outcome in the series with Escherichia coli [4], in the series on Staphylococcus aureus [5] and in the series with Plasmodium falciparum [7] was inactive.

Consider `O=c1[nH]c2ccccc2cc1-c1cccc2ccccc12`, for which the MBC entry with Escherichia coli [1] and with Staphylococcus aureus [2] was “inactive” each time. Further, in the series on Plasmodium falciparum [3], the IC50 result is “Not Active”. In addition, the Activity entry in series [6] and in series [8] was “Not Active” throughout. Besides, the result in the series on Escherichia coli [4], in the series with Staphylococcus aureus [5] and in the series on Plasmodium falciparum [7] was inactive.

On to `C=C[C@]1(C)C[C@H](C)C[C@H](C)[C@H]1c1c(O)ccn(O)c1=O`, for which the pIC50 in the series with Plasmodium falciparum [3] is 6.10.

Take `Cc1ccccc1-c1cc2cc(F)ccc2n(O)c1=O`: the MBC entry in the series with Escherichia coli [1] and in the series on Staphylococcus aureus [2] was “inactive” in each case. Also, the pIC50 with Plasmodium falciparum [3] was 5.32. Also, the pEC50 in series [6] is 3.54. Moreover, the result in the series with Escherichia coli [4] and with Staphylococcus aureus [5] was inactive.

For the compound `O=c1c(-c2cccc3ccccc23)cc2ccccc2n1O`, the MBC result in the series on Escherichia coli [1] and in the series with Staphylococcus aureus [2] was “inactive” throughout. Also, in the series on Plasmodium falciparum [3], the pIC50 was 5.59. In addition, the result in the series on Escherichia coli [4] and in the series with Staphylococcus aureus [5] was inactive.
